Experimental data taken from ChEMBL document CHEMBL1124808, “The synthesis and antiallergy activity of 1-(aryloxy)-4-(4-arylpiperazinyl)-2-butanol derivatives” (1990).

Assays:
Format in all cases: functional
Rattus norvegicus [1] = experiment: Percent change in volume of foot edema of test compound to that of positive control was determined at a dose of 10 mg/kg in rat; […]
Rattus norvegicus [2] = experiment: Percent change in volume of foot edema of test compound to that of positive control was determined at a dose of 31.6 mg/kg in rat; […]/-69
Rattus norvegicus [3] = experiment: Oral Antiallergic activity in the passive foot anaphylaxis (PFA) assay of various amines at the dose of 3.16 mg/kg; -33/-84
Rattus norvegicus [4] = experiment: Percent change in volume of foot edema of test compound to that of positive control was determined at a dose of 31.6 mg/kg in rat; -59/-83
Rattus norvegicus [5] = experiment: Percent change in volume of foot edema of test compound to that of positive control was determined at a dose of 10 mg/kg in rat; -2/-65
Rattus norvegicus [6] = experiment: Percent change in volume of foot edema of test compound to that of positive control was determined at a dose of 31.6 mg/kg in rat; -29/-47
Rattus norvegicus [7] = experiment: Percent change in volume of foot edema of test compound to that of positive control was determined at a dose of 31.6 mg/kg in rat
Rattus norvegicus [8] = experiment: Percent change in volume of foot edema of test compound to that of positive control was determined at a dose of 10 mg/kg in rat
Rattus norvegicus [9] = experiment: Percent change in volume of foot edema of test compound to that of positive control was determined at a dose of 31.6 mg/kg in rat; […]/-78
Rattus norvegicus [10] = experiment: Percent change in volume of foot edema of test compound to that of positive control was determined at a dose of 10 mg/kg in rat; -50/-62
Rattus norvegicus [11] = experiment: Percent change in volume of foot edema of test compound to that of positive control was determined at a dose of 3.16 mg/kg in rat; +22/-62
Rattus norvegicus [12] = experiment: Percent change in volume of foot edema of test compound to that of positive control was determined at a dose of 31.6 mg/kg in rat; -17/-70
Rattus norvegicus [13] = experiment: Percent change in volume of foot edema of test compound to that of positive control was determined at a dose of 10 mg/kg in rat; -9/-80
Rattus norvegicus [14] = experiment: Percent change in volume of foot edema of test compound to that of positive control was determined at a dose of 31.6 mg/kg in rat; -61/-63
Rattus norvegicus [15] = experiment: Percent change in volume of foot edema of test compound to that of positive control was determined at a dose of 31.6 mg/kg in rat; -78/-69
Rattus norvegicus [16] = experiment: Percent change in volume of foot edema of test compound to that of positive control was determined at a dose of 3.16 mg/kg in rat; -36/-80
Rattus norvegicus [17] = experiment: Percent change in volume of foot edema of test compound to that of positive control was determined at a dose of 10 mg/kg in rat; -55/-63
Rattus norvegicus [18] = experiment: Percent change in volume of foot edema of test compound to that of positive control was determined at a dose of 31.6 mg/kg in rat; -73/-65
Rattus norvegicus [19] = experiment: Percent change in volume of foot edema of test compound to that of positive control was determined at a dose of 10 mg/kg in rat; -43/-81
Rattus norvegicus [20] = experiment: Percent change in volume of foot edema of test compound to that of positive control was determined at a dose of 31.6 mg/kg in rat; -91/-83
Cavia porcellus = organism: Cavia porcellus; experiment: Dose that protects 50% of guinea pig from collapse was determined in guinea pig anaphylaxis assay; details: read-out: PD50
Summary of the method: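 Guinea pigs dosed by gavage (10 mL/kg) with compound in 0.5% Tween 80/water; reference theophylline 100 mg/kg po. At 1–24 h, exposed in chamber to aerosolized 1% (w/v) egg albumin at 10 L air/min for up to 5 min; protected if no collapse within 5 min. PD50 by Litchfield and Wilcoxon.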

Rattus norvegicus [21] = experiment: Oral Antiallergic activity in the passive foot anaphylaxis (PFA) assay of various amines at the dose of 3.16 mg/kg; -42/-78
Rattus norvegicus [22] = experiment: Percent change in volume of foot edema of test compound to that of positive control was determined at a dose of 10 mg/kg in rat; -70/-88
Rattus norvegicus [23] = experiment: Percent change in volume of foot edema of test compound to that of positive control was determined at a dose of 10 mg/kg in rat; -34/-78
Rattus norvegicus [24] = experiment: Percent change in volume of foot edema of test compound to that of positive control was determined at a dose of 31.6 mg/kg in rat; -88/-75
Rattus norvegicus [25] = experiment: Percent change in volume of foot edema of test compound to that of positive control was determined at a dose of 31.6 mg/kg in rat; -54/-44
Rattus norvegicus [26] = experiment: Percent change in volume of foot edema of test compound to that of positive control was determined at a dose of 10 mg/kg in rat; -10/-44
Rattus norvegicus [27] = experiment: Percent change in volume of foot edema of test compound to that of positive control was determined at a dose of 31.6 mg/kg in rat; -24/-58
Rattus norvegicus [28] = experiment: Percent change in volume of foot edema of test compound to that of positive control was determined at a dose of 3.16 mg/kg in rat; -32/-93
Rattus norvegicus [29] = experiment: Percent change in volume of foot edema of test compound to that of positive control was determined at a dose of 31.6 mg/kg in rat; -88/-83
Rattus norvegicus [30] = experiment: Percent change in volume of foot edema of test compound to that of positive control was determined at a dose of 10 mg/kg in rat; -72/-83

SMILES: Cc1cc(OCC(O)CCN2CCN(c3ccccc3)CC2)ccc1Cl (stereo not drawn)
- PFA (Rattus norvegicus [1]): -45
- PFA (Rattus norvegicus [2]): -71
- PFA (Rattus norvegicus [3]): -33

SMILES: OC(CCN1CCN(c2ccc(Br)cc2)CC1)COc1ccccc1 (stereo not drawn)
- PFA (Rattus norvegicus [4]): -59
- PFA (Rattus norvegicus [5]): -2

SMILES: OC(CCN1CCC(c2ccccc2)CC1)COc1ccccc1 (stereo not drawn)
- PFA (Rattus norvegicus [6]): -29

SMILES: Cl.Cl.O=[N+]([O-])c1ccc(OCC(O)CCN2CCN(c3ccccc3)CC2)cc1 (stereo not drawn)
- PFA (Rattus norvegicus [7]): -92
- PFA (Rattus norvegicus [8]): -28

SMILES: Cc1cc(Cl)ccc1OCC(O)CCN1CCN(c2ccccc2)CC1.Cl.Cl (stereo not drawn)
- PFA (Rattus norvegicus [9]): -69
- PFA (Rattus norvegicus [10]): -50
- PFA (Rattus norvegicus [11]): 22

SMILES: OC(CCOc1ccccc1)CN1CCN(c2ccccc2)CC1 (stereo not drawn)
- PFA (Rattus norvegicus [12]): -17

SMILES: OC(CCN1CCN(c2ccc(Cl)c(Cl)c2)CC1)COc1ccccc1 (stereo not drawn)
- PFA (Rattus norvegicus [13]): -9
- PFA (Rattus norvegicus [14]): -61

SMILES: OC(CCN1CCN(c2ccc(F)cc2)CC1)COc1ccc(Cl)cc1 (stereo not drawn)
- PFA (Rattus norvegicus [15]): -78
- PFA (Rattus norvegicus [16]): -36
- PFA (Rattus norvegicus [17]): -55

SMILES: OC(CCN1CCN(c2ccccc2)CC1)COc1ccc(F)cc1 (stereo not drawn)
- PFA (Rattus norvegicus [18]): -73
- PFA (Rattus norvegicus [19]): -43

SMILES: COc1ccc(N2CCN(CCC(O)COc3ccc(F)cc3)CC2)cc1.Cl (stereo not drawn)
- PFA (Rattus norvegicus [20]): -91
- ED50 (Cavia porcellus): > 178 mg/kg
- PFA (Rattus norvegicus [21]): -42
- PFA (Rattus norvegicus [22]): -70

SMILES: OC(CCN1CCN(c2ccccc2)CC1)COc1ccccc1 (stereo not drawn)
- PFA (Rattus norvegicus [23]): -34
- ED50 (Cavia porcellus): 40 mg/kg
- PFA (Rattus norvegicus [24]): -88

SMILES: COc1ccc(OCC(O)CCN2CCN(c3ccccc3)CC2)cc1 (stereo not drawn)
- PFA (Rattus norvegicus [25]): -54
- PFA (Rattus norvegicus [26]): -10

SMILES: CN1CCN(CCC(O)COc2ccccc2)CC1.O=C(O)/C=C\C(=O)O (stereo not drawn)
- PFA (Rattus norvegicus [27]): -24

SMILES: Cl.OC(CCN1CCN(c2ccc(F)cc2)CC1)COc1ccc(F)cc1 (stereo not drawn)
- PFA (Rattus norvegicus [28]): -32
- PFA (Rattus norvegicus [29]): -88
- ED50 (Cavia porcellus): 3.06 mg/kg
- PFA (Rattus norvegicus [30]): -72
